Measurements pooled from the literature.
F2: Prothrombin (F2, Homo sapiens, UniProt P00734)
HDAC6: Protein deacetylase HDAC6 (HDAC6, Homo sapiens, UniProt Q9UBN7)
Dihydroorotate dehydrogenase, mitochondrial, putative: Dihydroorotate dehydrogenase, mitochondrial, putative (Plasmodium vivax, UniProt A5K1N1)
CDK7 with cyclin H: Cyclin-dependent kinase 7, with cyclin H (CDK7, Homo sapiens, UniProt P50613)
PDE4D: 3',5'-cyclic-AMP phosphodiesterase 4D (PDE4D, Homo sapiens, UniProt Q08499)
KCNK18: Potassium channel subfamily K member 18 (KCNK18, Homo sapiens, UniProt Q7Z418)
GRM7: Metabotropic glutamate receptor 7 (GRM7, Homo sapiens, UniProt Q14831)
CAPN1: Calpain-1 catalytic subunit (CAPN1, Homo sapiens, UniProt P07384)
MEP1B: Meprin A subunit beta (MEP1B, Homo sapiens, UniProt Q16820)

target | read-out | action | method | setting | IC50 [µM] | Structure (SMILES)
F2 | enzyme activity | inhibitor |  |  | 44.9 | COc1cc(/C=N/n2c(C)nc3ccc(Br)cc3c2=O)ccc1OCc1ccc(Cl)cc1
HDAC6 | enzyme activity | inhibitor |  |  | 1.1 | CCCC[C@H](NC(=O)C1CN(C)C1)c1ncc(-c2cc3ccccc3nc2OC)[nH]1
Liver carboxylesterase 1 (CES1, Homo sapiens, UniProt P23141) | enzyme activity | inhibitor |  |  | > 10 | O=C(Nc1cccnc1)N1CCC(Cc2cccc(Oc3ccc(C(F)(F)F)cn3)c2)CC1
Mitogen-activated protein kinase 1 (MAPK1, Homo sapiens, UniProt P28482) | cell-free assay |  |  |  | > 10 | CC(C)(C)n1nc(-c2ccc3nc(OC4CC4)ccc3c2)c(C(N)=O)c1N
Dihydroorotate dehydrogenase, mitochondrial, putative | enzyme activity | inhibitor | absorbance |  | 0.26 | Cc1nc(Nc2ccc(C)c(Cl)c2)c2c(C)noc2n1
Disintegrin and metalloproteinase domain-containing protein 8 (Homo sapiens, UniProt P78325) | enzyme activity | inhibitor | fluorescence |  | 0.046 | CNC(=O)[C@H](Cc1ccccc1)NC(=O)[C@H](CC(C)C)[C@H](CSc1cccs1)C(=O)NO
F2 | enzyme activity | inhibitor |  |  | 42.5 | COc1cc(/C=N/n2c(C)nc3ccc(Br)cc3c2=O)ccc1O
CDK7 with cyclin H | enzyme activity | inhibitor | ADP detection |  | > 100 | O=c1cc(-c2ccccc2)oc2c1ccc1ccccc12
PDE4D | enzyme activity | inhibitor |  |  | 0.495 | O=C1NC(=O)/C(=C/c2ccc(OCCNc3nc4c(cnn4C4CCCC4)c(=O)[nH]3)c(F)c2)S1
KCNK18 | ion flux | inhibitor |  |  | 21.9 | COC(=O)C1=C(C)NC(C)=C(C(=O)OCCN(C)Cc2ccccc2)C1c1cccc([N+](=O)[O-])c1 (stereo not drawn)
Cyclin-dependent kinase 7 (CDK7, Homo sapiens, UniProt P50613) | enzyme activity | inhibitor | radiometric |  | > 10 | CN(C)CC#Cc1ccc2[nH]c3c(c2c1)-c1nc(N)ncc1CCC3
Cathepsin B-like cysteine protease (Trypanosoma brucei, UniProt Q6R7Z5) | enzyme activity | inhibitor |  |  | > 15 | N#Cc1nc(NCc2cccc(-c3cn(S(=O)(=O)c4ccccc4)c4ccccc34)c2)c2ncn(CCCO)c2n1
CDK7 with cyclin H | enzyme activity | inhibitor | ADP detection |  | > 100 | COc1c(C(=O)/C=C(\O)c2ccccc2)ccc2occc12
F2 | enzyme activity | inhibitor |  |  | 210 | COc1cc(/C=N/n2c(C)nc3ccc(C)cc3c2=O)cc([N+](=O)[O-])c1O
GRM7 | calcium signal | antagonist |  |  | > 30 | COc1ccc(-c2noc(-c3cc(Cl)ccc3-n3cncn3)n2)c(F)c1OC
F2 | enzyme activity | inhibitor |  |  | 5.01 | Cc1nc2ccccc2c(=O)n1NC(=O)CSc1nc2ccccc2c(=O)n1-c1ccccc1
F2 | enzyme activity | inhibitor |  |  | 6.6 | CC[C@@H](C(=O)Nc1ccc(C(N)=O)c(F)c1)n1cc(OC)c(-c2cc(Cl)ccc2-n2cc(C(F)(F)F)nn2)cc1=O
Free fatty acid receptor 3 (FFAR3, Homo sapiens, UniProt O14843) | GTPγS binding | antagonist |  | cell membranes | > 31.6 | O=C(N[C@@H](Cc1c[nH]c2ccccc12)C(=O)O)c1ccc(Cl)cc1
CAPN1 | enzyme activity | inhibitor |  |  | 3.9 | CC(C)Cc1ncc(Cc2ccc(O)cc2)[nH]c1=O
HDAC6 | enzyme activity | inhibitor | fluorescence |  | 0.02 | CCCON(Cc1ccc(C(=O)NO)cc1)C(=O)Nc1ccccc1
Cathepsin D (CTSD, Homo sapiens, UniProt P07339) | enzyme activity | inhibitor |  |  | 16.1 | CC#Cc1cncc(-c2ccc3c(c2)[C@@]2(N=C(C)C(N)=N2)[C@]2(CC[C@H](OC)CC2)C3)c1

target | read-out | action | method | setting | IC50 [µM] | Structure (SMILES)
Dihydroorotate dehydrogenase, mitochondrial, putative | enzyme activity | inhibitor | absorbance |  | 0.066 | Cc1nc(Nc2ccc(S(F)(F)(F)(F)F)cc2)c2c(C(F)(F)F)noc2n1
CDK7 with cyclin H | enzyme activity | inhibitor | FRET |  | 0.00633 | CN(C)C/C=C/C(=O)Nc1ccc(C(=O)N2CC[C@@H](Nc3ncc(Cl)c(-c4c[nH]c5ccccc45)n3)C2)cc1
MEP1B | enzyme activity | inhibitor |  |  | 0.146 | O=C(CCN(Cc1ccc2c(c1)OCO2)Cc1ccc(Cl)c(O)c1F)NO
GRM7 | calcium signal | antagonist |  |  | > 12.5 | COc1ccc(-c2nsc(NC(=O)[C@@H]3C[C@H]3C)c2C)cc1
MEP1B | enzyme activity | inhibitor |  |  | 0.274 | O=C(CCN(Cc1ccc(Cl)cc1F)Cc1ccc(Cl)c(O)c1F)NO
Dihydroorotate dehydrogenase, mitochondrial, putative | enzyme activity | inhibitor | absorbance |  | 0.076 | Cc1nc(Nc2ccc(C(F)(F)F)cc2)c2c(C(F)(F)F)noc2n1
PDE4D | enzyme activity | inhibitor |  |  | 0.251 | COc1ccc(C2=NN(C3CCCCCC3)C(=O)[C@@H]3CC=CC[C@H]23)cc1-c1ccc(C(=O)NCC(N)=O)cc1 (relative stereo)
F2 | enzyme activity | inhibitor |  |  | 269 | CCc1ccc(/C=N/n2c(C)nc3ccc(C)cc3c2=O)s1
CDK7 with cyclin H | enzyme activity | inhibitor | FRET |  | 0.318 | C=CC(=O)Nc1ccc(N2CCC[C@@H](Nc3ncc(Cl)c(-c4c[nH]c5ccccc45)n3)C2)c(F)c1
PDE4D | enzyme activity | inhibitor |  |  | 0.175 | Cc1ccc(-c2ccc(O)cc2)c(C(=C2C=CC(=O)C=C2)c2ccc(O)cc2)c1C#Cc1ccc(O)cc1
MEP1B | enzyme activity | inhibitor |  |  | 9.65 | O=C(CCN(Cc1cccnc1)Cc1ccc2c(c1)OCO2)NO
GRM7 | calcium signal | antagonist |  |  | > 30 | COc1ccc(-c2noc(-c3cc(Cl)c(F)cc3-n3cncn3)n2)cc1OC
Histone-lysine N-methyltransferase EHMT2 (EHMT2, Homo sapiens, UniProt Q96KQ7) | enzyme activity | inhibitor |  |  | 1.5 | COc1cc2c(NC3CCN(C)CC3)nc(N3CCCN(C)CC3)nc2cc1OCCCCCCN(C)C
Potassium channel subfamily K member 9 (KCNK9, Homo sapiens, UniProt Q9NPC2) | ion flux | inhibitor |  |  | > 30 | COCCOC(=O)C1=C(C)NC(C)=C(C(=O)OC(C)C)C1c1cccc([N+](=O)[O-])c1 (stereo not drawn)
HDAC6 | enzyme activity | inhibitor |  |  | 0.01 | O=C(NO)c1ccc(Cn2c(C(F)(F)F)nc3ccccc32)cc1
Tyrosine-protein kinase SYK (SYK, Homo sapiens, UniProt P43405) | enzyme activity | inhibitor |  |  | > 0.5 | COc1ccc2c(Oc3ccc4c(C(=O)Nc5ccccc5N)cccc4c3)ccnc2c1
KCNK18 | ion flux | inhibitor |  |  | 19.8 | CCOC(=O)C1=C(C)NC(C)=C(C(=O)OC)C1c1cccc([N+](=O)[O-])c1 (stereo not drawn)
HDAC6 | enzyme activity | inhibitor |  |  | 3.71 | Cc1nc2ccccc2n1Cc1nc(C(=O)NO)co1
CAPN1 | enzyme activity | inhibitor |  |  | 0.0309 | CC(C)C[C@H](NC(=O)[C@H]1O[C@@H]1C(=O)O)C(=O)NCCCCN=C(N)N
5-hydroxytryptamine receptor 1B (HTR1B, Homo sapiens, UniProt P28222) | ligand displacement |  | radioligand |  | > 30 | CCOCc1nc(O)c(-c2nnc(Cc3ccc(Cl)cn3)o2)c(O)c1-c1c(OC)cccc1OC
DNA-directed DNA polymerase (Enterobacteria phage T4, UniProt P04415) | enzyme activity | inhibitor |  |  | > 100 | CC/C=C\C/C=C\C/C=C\C/C=C\C/C=C\CCCC(=O)O
